Starred links: 1 amine or outer side, 2 acyl side, 3 side chain; linkers in the order of their positions; H or OH if unused. Non-standard residues stand in square brackets, D forms with d. Residues, ends and D or L forms follow the SMILES beside them. *: point of attachment. Sta = CC(C)C[C@H](N)[C@@H](O)CC(=O)O; tBuAla = CC(C)(C)C[C@H](N)C(=O)O; NMeL = CN[C@@H](CC(C)C)C(=O)O; Chg = N[C@H](C(=O)O)C1CCCCC1; Phg = N[C@H](C(=O)O)c1ccccc1; Tle = CC(C)(C)[C@H](N)C(=O)O; NMeS = CN[C@@H](CO)C(=O)O; hSer = N[C@@H](CCO)C(=O)O; Nva = CCC[C@H](N)C(=O)O; Abu = CC[C@H](N)C(=O)O; Aib = CC(C)(N)C(=O)O; CO = O=C([*:1])[*:2]; Bz = O=C(c1ccccc1)*; NHPh = c1ccc(N*)cc1; Bn = c1ccc(C*)cc1
Columns and labels:
[1] = target: Tyrosine-protein phosphatase non-receptor type 13 (Homo sapiens) (UniProt Q12923); assay: In vitro inhibition of Fas-associated phosphatase-1 binding from HFAP-10cDNA subcloned into bluescript vector; set-up: concentration or dose not given beside the values; conditions: concentration not given here
Sequence of Tyrosine-protein phosphatase non-receptor type 13 (Homo sapiens) (Q12923 whole entry, the tested form may be a part): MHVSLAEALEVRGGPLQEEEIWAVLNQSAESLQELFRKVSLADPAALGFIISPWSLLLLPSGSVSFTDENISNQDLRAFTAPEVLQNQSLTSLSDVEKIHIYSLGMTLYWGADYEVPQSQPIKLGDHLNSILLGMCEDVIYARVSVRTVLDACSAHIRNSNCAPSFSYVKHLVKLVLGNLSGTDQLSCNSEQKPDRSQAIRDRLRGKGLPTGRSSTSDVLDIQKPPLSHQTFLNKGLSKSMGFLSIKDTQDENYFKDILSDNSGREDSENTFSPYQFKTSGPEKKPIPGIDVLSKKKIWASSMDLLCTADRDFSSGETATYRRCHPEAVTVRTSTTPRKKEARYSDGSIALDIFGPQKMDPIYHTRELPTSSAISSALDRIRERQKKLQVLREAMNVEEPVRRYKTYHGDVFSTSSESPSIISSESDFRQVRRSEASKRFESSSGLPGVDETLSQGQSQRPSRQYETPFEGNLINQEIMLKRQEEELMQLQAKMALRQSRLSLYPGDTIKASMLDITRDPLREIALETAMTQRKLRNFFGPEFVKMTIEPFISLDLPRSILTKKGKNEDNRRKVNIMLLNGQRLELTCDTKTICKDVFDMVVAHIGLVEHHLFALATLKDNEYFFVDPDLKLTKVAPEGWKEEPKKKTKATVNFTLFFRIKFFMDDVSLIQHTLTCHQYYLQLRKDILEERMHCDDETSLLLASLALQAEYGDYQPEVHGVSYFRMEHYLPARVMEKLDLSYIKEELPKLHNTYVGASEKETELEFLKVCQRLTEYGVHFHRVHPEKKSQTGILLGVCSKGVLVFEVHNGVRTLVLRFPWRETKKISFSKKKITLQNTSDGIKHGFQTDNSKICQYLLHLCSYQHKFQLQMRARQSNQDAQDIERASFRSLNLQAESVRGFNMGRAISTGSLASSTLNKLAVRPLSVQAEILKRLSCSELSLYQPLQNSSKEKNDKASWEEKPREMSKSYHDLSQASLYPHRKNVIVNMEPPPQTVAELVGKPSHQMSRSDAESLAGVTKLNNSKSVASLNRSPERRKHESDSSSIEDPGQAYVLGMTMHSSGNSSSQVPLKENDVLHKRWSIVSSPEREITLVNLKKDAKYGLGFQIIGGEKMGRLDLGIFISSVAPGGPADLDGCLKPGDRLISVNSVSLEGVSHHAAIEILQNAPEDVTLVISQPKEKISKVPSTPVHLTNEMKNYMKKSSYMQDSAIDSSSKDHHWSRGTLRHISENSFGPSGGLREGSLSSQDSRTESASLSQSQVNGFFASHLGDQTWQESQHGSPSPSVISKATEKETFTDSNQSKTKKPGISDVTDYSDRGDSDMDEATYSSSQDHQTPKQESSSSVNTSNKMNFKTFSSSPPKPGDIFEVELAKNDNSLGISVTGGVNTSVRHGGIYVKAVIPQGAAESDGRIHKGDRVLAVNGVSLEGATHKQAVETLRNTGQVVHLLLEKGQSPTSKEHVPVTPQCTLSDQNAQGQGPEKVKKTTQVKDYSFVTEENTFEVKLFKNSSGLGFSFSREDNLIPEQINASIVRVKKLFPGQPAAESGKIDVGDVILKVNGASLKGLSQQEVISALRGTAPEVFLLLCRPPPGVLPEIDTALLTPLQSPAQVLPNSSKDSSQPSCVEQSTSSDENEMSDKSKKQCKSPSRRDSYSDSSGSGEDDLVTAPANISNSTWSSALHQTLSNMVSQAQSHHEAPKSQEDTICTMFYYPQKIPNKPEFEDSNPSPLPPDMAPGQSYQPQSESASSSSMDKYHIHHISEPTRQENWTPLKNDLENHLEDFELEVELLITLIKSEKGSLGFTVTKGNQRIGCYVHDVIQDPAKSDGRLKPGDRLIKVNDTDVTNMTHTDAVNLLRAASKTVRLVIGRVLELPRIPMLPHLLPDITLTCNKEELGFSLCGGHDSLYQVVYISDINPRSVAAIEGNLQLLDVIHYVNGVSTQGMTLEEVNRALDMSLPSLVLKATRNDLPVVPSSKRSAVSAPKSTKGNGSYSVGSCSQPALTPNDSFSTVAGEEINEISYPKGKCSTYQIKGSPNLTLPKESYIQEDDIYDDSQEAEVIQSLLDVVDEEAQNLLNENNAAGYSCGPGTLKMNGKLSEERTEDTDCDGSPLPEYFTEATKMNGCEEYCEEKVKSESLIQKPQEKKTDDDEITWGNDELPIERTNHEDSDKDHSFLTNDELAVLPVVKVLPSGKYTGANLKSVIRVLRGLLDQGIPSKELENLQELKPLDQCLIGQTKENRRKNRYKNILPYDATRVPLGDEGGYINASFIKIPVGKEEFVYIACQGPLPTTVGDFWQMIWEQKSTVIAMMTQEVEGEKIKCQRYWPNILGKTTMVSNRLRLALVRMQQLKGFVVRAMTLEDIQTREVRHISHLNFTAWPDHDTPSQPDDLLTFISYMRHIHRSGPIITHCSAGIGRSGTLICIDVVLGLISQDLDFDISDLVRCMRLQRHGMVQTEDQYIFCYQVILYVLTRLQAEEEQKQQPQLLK
Outline: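 35S-labeled FAP-1 incubated 16 h at 4 °C with peptide and GST-Fas fusion protein on glutathione beads in 150 mM NaCl, 50 mM Tris pH 8.0, 5 mM DTT, 2 mM EDTA, 1.1% NP-40, protease inhibitors. After four washes, bead-bound radioactivity counted by scintillation. Specific binding is Fas minus Fas∆15 binding. % inhibition = 100 − (specific binding with peptide / without peptide × 100).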

[2] = Compound (10 mM) was tested in vitro for inhibitory potency against Fas-associated phosphatase-1 binding from HFAP-10cDNA subcloned into the bluescript vector pSK-II(Stratagene); conditions: in the assay text read “10 uM” for “10 mM”
Outline: (§1)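 ³⁵S-labeled protein incubated 16 h at 4 °C with peptide and GST-Fas immobilized on beads, in pH 8.0 Tris/NaCl buffer with DTT, EDTA, 1.1% NP-40 and protease inhibitors. After four washes, bead-bound radioactivity was counted by scintillation. Specific binding is Fas binding minus FasΔ15 binding. % inhibition = 100 − (specific binding with peptide / without peptide × 100).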

[3] = Compound (100 mM) was tested in vitro for inhibitory potency against Fas-associated phosphatase-1 binding from HFAP-10cDNA subcloned into the bluescript vector pSK-II(Stratagene); outline: as §1
[4] = Compound (30 mM) was tested in vitro for inhibitory potency against Fas-associated phosphatase-1 binding from HFAP-10cDNA subcloned into the bluescript vector pSK-II(Stratagene); conditions: in the assay text read “30 µM” for “30 mM”; outline: as §1
[5] = Compound (50 mM) was tested in vitro for inhibitory potency against Fas-associated phosphatase-1 binding from HFAP-10cDNA subcloned into the bluescript vector pSK-II(Stratagene); outline: as §1

Compound: CC(=O)N[C@@H](CO)C(=O)Nc1ccc(C(=O)N[C@H](C(=O)O)C(C)C)cc1
- inhibition [1]: 16.5%

Compound: CC(C)C[C@H](NC(=O)[C@H](CO)NC(=O)c1ccccc1)C(=O)N[C@H](C(=O)O)C(C)C (Bz-Ser-Leu-Val-OH)
- inhibition [2]: 28%

Compound: CC(C)C[C@H](NC(=O)[C@H](CO)NC(=O)Nc1ccccc1C(=O)[C@@H](N)CCC(=O)O)C(=O)N[C@H](C(=O)O)C(C)C
- inhibition [2]: 47.8%

Compound: CC(C)C[C@H](NC(=O)[C@H](CO)NC(=O)Nc1cccc(C(=O)[C@@H](N)CCC(=O)O)c1)C(=O)N[C@H](C(=O)O)C(C)C
- inhibition [2]: 76.8%

Compound: CC(=O)N[C@@H](CO)C(=O)NC(C)(C)C(=O)N[C@H](C(=O)O)C(C)C (Ac-Ser-[Aib]-Val-OH)
- inhibition [1]: -4%

Compound: CC(C)C[C@H](NC(=O)[C@H](CO)NC(=O)NC1CCCCC1)C(=O)N[C@H](C(=O)O)C(C)C
- inhibition [2]: 29.1%

Compound: CC(=O)N[C@@H](COCc1ccccc1)C(=O)N[C@@H](CC(C)C)C(=O)N[C@H](C(=O)O)C(C)C (Ac-Ser(Bn)-Leu-Val-OH)
- inhibition [3]: 10.4%

Compound: CC(=O)N[C@@H](COC(C)=O)C(=O)N[C@@H](CC(C)C)C(=O)N[C@H](C(=O)O)C(C)C (Ac-Ser(Ac)-Leu-Val-OH)
- inhibition [3]: 47.9%

Compound: CC[C@@H](C)[C@H](NC(=O)[C@H](CCC(=O)O)NC(C)=O)C(=O)N[C@@H](CCC(N)=O)C(=O)N[C@@H](CO)C(=O)N[C@@H](CC(C)C)C(=O)N[C@H](C(=O)O)C(C)C
- inhibition [2]: 29.6%

Compound: CC(=O)N[C@@H](CO)C(=O)Nc1cccc(C(=O)N[C@H](C(=O)O)C(C)C)c1
- inhibition [1]: 9.5%

Compound: CC(=O)N[C@@H](CO)C(=O)NCCC(=O)N[C@H](C(=O)O)C(C)C
- inhibition [4]: 13.6%

Compound: CC(=O)N[C@@H](COC(=O)c1ccccc1)C(=O)N[C@@H](CC(C)C)C(=O)N[C@H](C(=O)O)C(C)C (Ac-Ser(Bz)-Leu-Val-OH)
- inhibition [3]: 36.2%

Compound: CC(=O)N[C@@H](CO)C(=O)N[C@@H](CC(C)C)C(=O)N[C@@H](CC(C)(C)C)C(=O)O (Ac-Ser-Leu-[tBuAla]-OH)
- inhibition [5]: 10.1%

Compound: CC(=O)N[C@@H](CO)C(=O)N[C@@H](CC(C)C)C(=O)N[C@H](C(=O)O)C(C)(C)C (Ac-Ser-Leu-[Tle]-OH)
- inhibition [5]: 7.2%

Compound: CC(=O)N[C@H](CO)C(=O)N[C@@H](CC(C)C)C(=O)N[C@H](C(=O)O)C(C)C
- inhibition [1]: 59.2%

Compound: CC(C)C[C@H](NC(=O)[C@H](CO)NC(=O)Nc1ccccc1)C(=O)N[C@H](C(=O)O)C(C)C ({NHPh-CO}-Ser-Leu-Val-OH)
- inhibition [2]: 51.5%

Compound: CC(=O)N[C@@H](CO)C(=O)N[C@@H](CC(C)C)[C@@H](O)C(=O)N[C@H](C(=O)O)C(C)C
- inhibition [4]: 4.9%

Compound: COC(=O)[C@@H](NC(=O)[C@H](CC(C)C)NC(=O)[C@H](CO)NC(C)=O)C(C)C (Ac-Ser-Leu-Val-OMe)
- inhibition [1]: -0.5%

Compound: CC(=O)N[C@@H](CO)C(=O)N(C)[C@@H](CC(C)C)C(=O)N[C@H](C(=O)O)C(C)C (Ac-Ser-[NMeL]-Val-OH)
- inhibition [1]: 33.4%

Compound: CCC[C@H](NC(=O)[C@H](CC(C)C)NC(=O)[C@H](CO)NC(C)=O)C(=O)O (Ac-Ser-Leu-[Nva]-OH)
- inhibition [5]: 16.6%

Compound: CC(=O)N1C[C@@H](O)C[C@H]1C(=O)N[C@@H](CC(C)C)C(=O)N[C@H](C(=O)O)C(C)C
- inhibition [5]: 9.6%

Compound: CC(=O)N1C[C@H](O)C[C@H]1C(=O)N[C@@H](CC(C)C)C(=O)N[C@H](C(=O)O)C(C)C
- inhibition [5]: 2.4%

Compound: CC(=O)N(C)[C@@H](CO)C(=O)N[C@@H](CC(C)C)C(=O)N[C@H](C(=O)O)C(C)C (Ac-[NMeS]-Leu-Val-OH)
- inhibition [1]: 20.6%

Compound: CCC[C@H](NC(=O)[C@H](CO)NC(C)=O)C(=O)N[C@H](C(=O)O)C(C)C (Ac-Ser-[Nva]-Val-OH)
- inhibition [4]: 6%

Compound: CC(=O)N[C@@H](CO)C(=O)N[C@@H](CC(C)C)C(=O)N[C@H](C(=O)Oc1nn[nH]n1)C(C)C
- inhibition [1]: 14.4%

Compound: CC(=O)N[C@@H](CO)C(=O)N[C@H](CC(C)C)C(=O)N[C@H](C(=O)O)C(C)C
- inhibition [1]: 1.2%

Compound: CC(C)C[C@H](NC(=O)[C@H](CO)NC(=O)C1CCCCC1)C(=O)N[C@H](C(=O)O)C(C)C
- inhibition [2]: 16%

Compound: CC(=O)N[C@@H](CO)C(=O)N[C@H](C(=O)N[C@H](C(=O)O)C(C)C)c1ccccc1 (Ac-Ser-[Phg]-Val-OH)
- inhibition [4]: 18.5%

Compound: CC(C)C[C@H](NC(=O)[C@H](CO)NC(=O)Nc1ccc(C(=O)[C@@H](N)CCC(=O)O)cc1)C(=O)N[C@H](C(=O)O)C(C)C
- inhibition [2]: 66.6%

Compound: CC[C@H](NC(=O)[C@H](CO)NC(C)=O)C(=O)N[C@H](C(=O)O)C(C)C (Ac-Ser-[Abu]-Val-OH)
- inhibition [4]: 21.1%

Compound: CC(=O)N[C@@H](CCO)C(=O)N[C@@H](CC(C)C)C(=O)N[C@H](C(=O)O)C(C)C (Ac-[hSer]-Leu-Val-OH)
- inhibition [5]: 13.3%

Compound: CC(=O)N[C@@H](CO)C(=O)N[C@H](C(=O)N[C@H](C(=O)O)C(C)C)C(C)(C)C (Ac-Ser-[Tle]-Val-OH)
- inhibition [4]: 54.6%

Compound: CC(=O)N[C@@H](CO)C(=O)N[C@H](C(=O)N[C@H](C(=O)O)C(C)C)C1CCCCC1 (Ac-Ser-[Chg]-Val-OH)
- inhibition [4]: 34.7%

Compound: CC(=O)N[C@@H](CO)C(=O)N[C@@H](CC(C)C)C(=O)N[C@H](C(=O)O)C1CCCCC1 (Ac-Ser-Leu-[Chg]-OH)
- inhibition [5]: 7.7%

Compound: CC(=O)N[C@@H](CO)C(=O)N[C@@H](CC(C)C)C(=O)N[C@@H](C(=O)O)C(C)C
- inhibition [1]: -6.8%

Compound: CC(=O)N[C@@H](CO)C(=O)N[C@@H](CC(C)C)C(=O)N[C@H](C(=O)O)C(C)C
- inhibition [4]: 31.1%
- inhibition [5]: 44.3%
- inhibition [3]: 87.6%
- inhibition [1]: 101%

Compound: CC(=O)N[C@@H](CC(C)C)[C@@H](O)CC(=O)N[C@@H](CC(C)C)C(=O)N[C@H](C(=O)O)C(C)C (Ac-[Sta]-Leu-Val-OH)
- inhibition [5]: 9.9%

Compound: CC(=O)N[C@@H](CO)C(=O)N[C@@H](Cc1ccc(Oc2ccc(OC(C)=O)cc2)cc1)C(=O)N[C@H](C(=O)O)C(C)C
- inhibition [4]: 46.7%

Compound: CC[C@H](NC(=O)[C@H](CC(C)C)NC(=O)[C@H](CO)NC(C)=O)C(=O)O (Ac-Ser-Leu-[Abu]-OH)
- inhibition [5]: 18.7%
